22 sequences from the EternaBench riboswitch data can be followed below.

In this data set the test system is MS2 coat protein. Briefly: apparent Kd, MS2 coat protein; higher = weaker binding; RNA-MaP array. The method in brief:
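Designs measured on fewer than 10 clusters were excluded from the data. The rest were RNAs transcribed from sequenced DNA templates on an Illumina sequencing chip and incubated at room temperature, with or without input ligand, with fluorescently labeled MS2 coat protein at 1.5 nM to 3 μM for 0.8–1.5 h at the lowest to 10–20 min at the highest concentrations. Apparent Kd is the median of the per-cluster binding-curve fits.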

Setting [1] is: designed as: OFF switch for flavin mononucleotide, no ligand.
Setting [2] is: ligand present: flavin mononucleotide, designed as: OFF switch for flavin mononucleotide.
[3] abbreviates: designed as: ON switch for flavin mononucleotide, no ligand.
Where [4] appears, read: ligand present: flavin mononucleotide, designed as: ON switch for flavin mononucleotide.
Where [5] appears, read: designed as: ON switch for theophylline, no ligand.
Where [6] appears, read: ligand present: theophylline, designed as: ON switch for theophylline.

For orientation: apparent Kd means a dissociation constant that holds for the conditions of the assay. In the case of “UAGCGGACUGUGAGGAUAUAGCAAAUUCAACAAUUCUAGAAGGCACAUGAGGAUCACCCAUGUAGAGUGAUUAA”, the “apparent Kd” value is, setting by setting: under setting [1], 38.5 nM; under setting [2], 70.7 nM.

In the case of “GAUGUCAAACAGAAGGAAGACUUGUACAAGGACUUAGGAUAUGUACAUGAGGAUCACCCAUGUGACUAAUGCGGGCCAUAUGAC”, the “apparent Kd” value under setting [1] amounted to 15.1 nM and the “apparent Kd” value under setting [2] stood at 16.9 nM.

Consider “AAUGCGAGACUAGGAUAUUGCAUUCAACUCGUGCAAGAAGGAGUCGUUUCAUACAUGAGGAUCACCCAUGUCCAUAUUUCUCAA”, for which the “apparent Kd” value runs as follows: under setting [3], 14.5 nM; under setting [4], 7.44 nM.

Regarding “CCGCUUGCAGGAUAUACAUGAGGAUCACCCAUGUUAAGAGAACAGUAACAAAGCAUUUGUAGAAGGGCAAUACG”, the “apparent Kd” value by setting is: under setting [1], 9.81 nM; under setting [2], 9.19 nM.

As to “GAUCCACAUGAGGAUCACCCAUGUGAGGAUACCAGUACCAGAUCCUACCCUUGGCAGCCUAACCUUCAUUCAACACGAAUAAGAA”, the “apparent Kd” value is, setting by setting: under setting [5], 12.4 nM; under setting [6], 14.3 nM.

In the case of “UAGGUGCUCUAAGGAUAUUAUACAUGAGGAUCACCCAUGUGGCGACCAAGGGUAGAAGAGGAACUUAAGAAGGUAGAUGUAUAG”, the “apparent Kd” value by setting is: under setting [1], 43.2 nM; under setting [2], 34 nM.

As for “UUAGGGCGGUAGAAGGAGGAUUACAUGAGGAUCACCCAUGUGGCAGGAGGCGAGGCUCAGUUACCCUAGGAUAUACAUCAGGUU”, the “apparent Kd” value was 24.9 nM under setting [1] and 21.5 nM under setting [2].

As for “UAGGAUUAAGGAGGAUAUCGCCAAUAAGCUUCGCGAGAAGGCCUAUAUACAUGAGGAUCACCCAUGUUUGGUUGUUAGUGUCUU”, the “apparent Kd” value was found to be 7.9 nM under setting [1] and 10.6 nM under setting [2].

With “CCUUAACAUGAGGAUCACCCAUGUCUGGAUACCAGAUACAGAUAAAUCCCUUGGCAGCCAAAAUAUGAAAGAAAUAAAAUAAGAA”, the “apparent Kd” value was found to be 41.3 nM under setting [5] and 48.9 nM under setting [6].

Consider “UAUCUUGAUAGAGGAUAUGAUAUUAAAGAAUAAUCAGAAGGCUAGUCAGAUCUUCUACAUGAGGAUCACCCAUGUUCGCGAACC”, for which the “apparent Kd” value came out at 211 nM under setting [1] and 208 nM under setting [2].

For the sequence “UAACCCGUGUAGAAGGCAAGCUCCGCGCUGGUCGUCAUCACAUGAGGAUCACCCAUGUGGAAGAUUGAGGAUAUACGCGCGAUG”, the “apparent Kd” value runs as follows: under setting [1], 5.45 nM; under setting [2], 7.53 nM.

As for “UUAUAGAGAGGAUAUACAUGAGGAUCACCCAUGUUAUUACCAAGCUUGAUGGGUAUGCGUAGAAGGCUCAUGAA”, the “apparent Kd” value under setting [1] turned out to be 19.1 nM and the “apparent Kd” value under setting [2] was determined as 35 nM.

As to “CGGCAUGGAACAGGAUAUGGGUAAUUCAUUUGACCAGAAGGGUUCUUCAGCAGCCGUUGCACAUGAGGAUCACCCAUGUCAUAU”, the “apparent Kd” value reads like this: under setting [3], 29.7 nM; under setting [4], 10 nM.

As for “GACAUGAGGAUCACCCAUGUGAAGCAUGGUGGGCGCUCGUCCUAGGAUAUCUGCAAGUAGCUAGGAGAGAAGGAGGUAGCCAAA”, the “apparent Kd” value came out at 76.3 nM under setting [1] and 57.6 nM under setting [2].

In the case of “ACCCAGACAUGAGGAUCACCCAUGUAAAUAGAGUACAUCAGGAGAAGGUUCAAAGGGCCUACCCGAAAGGAUAUCCUCGGCGUA”, the “apparent Kd” value runs as follows: under setting [3], 30.8 nM; under setting [4], 25.7 nM.

Consider “UAUGGCAACUUAGGAUAUCAAUGCAUCGAUUAUUGAGAAGGAAGAAACAUGAGGAUCACCCAUGUCUCUACAGGGAUAAGGACC”, for which the “apparent Kd” value reads like this: under setting [1], 7.38 nM; under setting [2], 7.98 nM.

As for “UUAGCACAUGAGGAUCACCCAUGUUAGGAUAUCCGUUAAUAUCAGGCAAGGUCUGAAAGGAGAAGGAACAUGAA”, the “apparent Kd” value is 35.4 nM under setting [1] and 67.9 nM under setting [2].

Regarding “AUAGCAUGAGUAGGAUAUUUUGAGCGUUGUGCAAAAGAAGGACUGACCGUGAUUAUAAUAUACAUGAGGAUCACCCAUGUUACA”, the “apparent Kd” value is, setting by setting: under setting [1], 9.42 nM; under setting [2], 8.03 nM.

As for “AUAUGUUGAGGAUAUACAUGAGGAUCACCCAUGUAAUAUGAACGGAAUGAUUUAAGGAGUAGAAGGCAACACCA”, the “apparent Kd” value turned out to be 12.8 nM under setting [1] and 24.4 nM under setting [2].

For “GUCGGCUCAGUGUAGGAUAUGUCAAAGGUCACAUGAGGAUCACCCAUGUCUCGACGCAAAUUAGGACAGAAGGACAGCCAAAGCAU”, the “apparent Kd” value reads like this: under setting [3], 7.57 nM; under setting [4], 4.97 nM.

As for “UUGAAGAAUCACAUGAGGAUCACCCAUGUCAGGGUGAGUUUUGAGGAUAUACCGCCCAGGACUCGGUAGAAGGCAAGAAAUUAA”, the “apparent Kd” value was 553 nM under setting [1] and 562 nM under setting [2].

For “CAGACGUAGAUUACAUGAGGAUCACCCAUGUCAUACCAGAUCAGAAGGGUUCUAGAGCGUACUCAACAGGAUAUGAUAAGUCCC”, the “apparent Kd” value worked out at 18.3 nM under setting [3] and 16.5 nM under setting [4].
